We go through 2 compounds from ChEMBL document CHEMBL2417412, “Design, synthesis, and structure-activity relationships of dihydrofuran-2-one and dihydropyrrol-2-one derivatives as novel benzoxazin-3-one-based mineralocorticoid receptor antagonists” (Bioorg Med Chem, 2013).

What all share (format): cell-based, HEK293
In one assay the target is T1, Progesterone receptor (Homo sapiens, UniProt P06401).
T1 sequence (P06401 whole entry): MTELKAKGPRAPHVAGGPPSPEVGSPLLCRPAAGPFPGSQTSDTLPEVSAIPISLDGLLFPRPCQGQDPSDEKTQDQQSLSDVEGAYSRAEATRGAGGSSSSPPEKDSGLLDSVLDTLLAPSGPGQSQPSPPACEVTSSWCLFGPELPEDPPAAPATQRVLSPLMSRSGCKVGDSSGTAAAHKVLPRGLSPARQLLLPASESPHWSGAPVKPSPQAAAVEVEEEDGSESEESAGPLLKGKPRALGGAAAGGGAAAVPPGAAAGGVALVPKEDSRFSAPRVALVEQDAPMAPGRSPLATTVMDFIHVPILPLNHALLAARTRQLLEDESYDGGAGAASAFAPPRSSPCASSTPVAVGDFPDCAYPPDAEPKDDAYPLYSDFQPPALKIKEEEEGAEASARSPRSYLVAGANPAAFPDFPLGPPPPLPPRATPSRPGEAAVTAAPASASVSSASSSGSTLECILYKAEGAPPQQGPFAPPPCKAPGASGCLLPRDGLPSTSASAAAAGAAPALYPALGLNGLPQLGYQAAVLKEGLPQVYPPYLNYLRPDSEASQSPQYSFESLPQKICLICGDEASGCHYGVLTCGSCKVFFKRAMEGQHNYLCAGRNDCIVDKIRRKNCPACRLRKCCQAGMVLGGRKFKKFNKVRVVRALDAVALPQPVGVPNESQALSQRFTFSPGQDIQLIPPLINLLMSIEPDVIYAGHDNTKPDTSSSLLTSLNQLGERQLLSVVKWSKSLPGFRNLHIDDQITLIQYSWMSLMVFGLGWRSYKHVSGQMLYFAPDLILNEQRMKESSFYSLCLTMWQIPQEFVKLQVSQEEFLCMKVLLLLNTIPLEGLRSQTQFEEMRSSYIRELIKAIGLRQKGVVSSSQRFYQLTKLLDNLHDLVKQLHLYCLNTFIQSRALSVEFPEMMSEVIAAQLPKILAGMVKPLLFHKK
Nature of the assay: Displacement of [3H]-Progesterone from human PR expressed in 293 cells after 16 hrs by scintillation counting. In outline:
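The PR assay ran like the MR cytosolic binding assay from transfected 293 cells, with 5 nM [3H]-progesterone as ligand. Incubation was 16 h at 4 °C in TEGM buffer pH 7.2, followed by dextran/gelatin-charcoal removal of free label and scintillation counting of the supernatant. Concentrations were run in duplicate; IC50 taken as the mean of duplicate experiments from concentration-response curves.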
(Loss of bound radioactivity is the signal in a displacement assay; it reports binding, not function.)

For another assay, the target named is T2, Androgen receptor (Homo sapiens, UniProt P10275).
T2 sequence (P10275 whole entry): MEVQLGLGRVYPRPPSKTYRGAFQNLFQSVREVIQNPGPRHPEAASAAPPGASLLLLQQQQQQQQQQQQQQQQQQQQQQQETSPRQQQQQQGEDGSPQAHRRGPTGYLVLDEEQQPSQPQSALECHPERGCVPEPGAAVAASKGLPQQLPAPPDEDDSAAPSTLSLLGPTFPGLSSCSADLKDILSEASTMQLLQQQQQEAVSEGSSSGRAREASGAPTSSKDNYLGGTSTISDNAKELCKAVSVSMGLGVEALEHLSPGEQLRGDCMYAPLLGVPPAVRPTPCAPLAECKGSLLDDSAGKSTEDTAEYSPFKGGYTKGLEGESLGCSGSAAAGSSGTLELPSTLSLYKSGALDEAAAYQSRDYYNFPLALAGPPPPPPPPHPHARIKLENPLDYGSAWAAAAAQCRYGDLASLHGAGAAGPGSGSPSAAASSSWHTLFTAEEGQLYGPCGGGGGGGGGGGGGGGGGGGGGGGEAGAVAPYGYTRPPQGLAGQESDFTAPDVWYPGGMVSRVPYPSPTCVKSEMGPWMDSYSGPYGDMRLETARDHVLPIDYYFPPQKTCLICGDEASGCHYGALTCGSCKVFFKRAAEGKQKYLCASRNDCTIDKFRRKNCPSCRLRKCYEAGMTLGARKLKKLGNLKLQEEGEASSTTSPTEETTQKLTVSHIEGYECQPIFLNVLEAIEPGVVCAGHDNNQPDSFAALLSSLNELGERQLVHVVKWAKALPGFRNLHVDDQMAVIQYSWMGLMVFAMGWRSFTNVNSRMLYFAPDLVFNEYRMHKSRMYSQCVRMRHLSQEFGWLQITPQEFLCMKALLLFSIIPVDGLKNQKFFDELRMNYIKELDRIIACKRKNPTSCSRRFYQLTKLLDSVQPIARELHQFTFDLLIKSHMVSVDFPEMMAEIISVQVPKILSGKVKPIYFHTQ
Kind of assay: Displacement of [3H]-Testosterone from human AR expressed in 293 cells after 16 hrs by scintillation counting. In outline:
(§1)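 These followed the MR cytosolic binding protocol (transfected 293 cells, TEGM buffer pH 7.2, 16 h at 4 °C, charcoal separation, scintillation counting of supernatant). The ligand was [3H]-dexamethasone for GR and [3H]-testosterone for AR. Concentrations were run in duplicate; IC50 taken as the mean of duplicate experiments from concentration-response curves.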

In another assay the target is T3, Glucocorticoid receptor (Homo sapiens, UniProt P04150).
T3 sequence (P04150 whole entry): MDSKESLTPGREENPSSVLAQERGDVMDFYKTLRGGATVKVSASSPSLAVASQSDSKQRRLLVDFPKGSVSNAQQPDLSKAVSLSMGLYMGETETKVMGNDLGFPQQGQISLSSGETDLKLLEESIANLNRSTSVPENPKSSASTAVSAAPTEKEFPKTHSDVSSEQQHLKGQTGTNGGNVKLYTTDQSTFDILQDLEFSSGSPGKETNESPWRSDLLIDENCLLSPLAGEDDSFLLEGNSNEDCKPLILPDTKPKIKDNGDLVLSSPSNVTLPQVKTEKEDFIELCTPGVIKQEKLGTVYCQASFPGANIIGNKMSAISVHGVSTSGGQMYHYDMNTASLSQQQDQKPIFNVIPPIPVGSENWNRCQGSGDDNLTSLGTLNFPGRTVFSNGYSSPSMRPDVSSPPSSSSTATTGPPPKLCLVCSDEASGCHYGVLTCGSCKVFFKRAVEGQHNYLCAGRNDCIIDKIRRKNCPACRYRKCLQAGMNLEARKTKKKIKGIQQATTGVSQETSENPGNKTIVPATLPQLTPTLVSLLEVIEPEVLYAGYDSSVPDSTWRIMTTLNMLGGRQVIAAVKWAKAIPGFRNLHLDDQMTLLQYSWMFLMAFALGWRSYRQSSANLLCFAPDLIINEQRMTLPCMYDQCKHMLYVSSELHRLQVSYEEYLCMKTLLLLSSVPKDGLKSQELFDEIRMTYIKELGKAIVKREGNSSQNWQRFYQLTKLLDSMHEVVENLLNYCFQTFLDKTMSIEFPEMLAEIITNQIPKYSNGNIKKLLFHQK
Kind of assay: Displacement of [3H]-Dexamethasone human GR expressed in 293 cells after 16 hrs by scintillation counting. In outline:
as §1

For orientation: IC50 means the concentration that inhibits the measured activity by half. `O=C1COc2ccc(C3=C(c4ccc(F)cc4F)C(=O)OC3)cc2N1`: the IC50 is 4.6 µM on Progesterone receptor, over 10 µM at Androgen receptor and over 10 µM on Glucocorticoid receptor.

In the case of `CC1OC(=O)C(c2ccc(F)cc2)=C1c1ccc2c(c1)NC(=O)CO2` (racemic), the IC50 was 0.74 µM at Progesterone receptor, over 10 µM on Androgen receptor and 3.8 µM at Glucocorticoid receptor.
